pEC50, pIC50: −log10 of the molar value.
Key:
[1] = molecular target: T1, Membrane-associated tyrosine- and threonine-specific cdc2-inhibitory kinase (Homo sapiens, UniProt Q99640)
T1 sequence (Q99640 whole entry): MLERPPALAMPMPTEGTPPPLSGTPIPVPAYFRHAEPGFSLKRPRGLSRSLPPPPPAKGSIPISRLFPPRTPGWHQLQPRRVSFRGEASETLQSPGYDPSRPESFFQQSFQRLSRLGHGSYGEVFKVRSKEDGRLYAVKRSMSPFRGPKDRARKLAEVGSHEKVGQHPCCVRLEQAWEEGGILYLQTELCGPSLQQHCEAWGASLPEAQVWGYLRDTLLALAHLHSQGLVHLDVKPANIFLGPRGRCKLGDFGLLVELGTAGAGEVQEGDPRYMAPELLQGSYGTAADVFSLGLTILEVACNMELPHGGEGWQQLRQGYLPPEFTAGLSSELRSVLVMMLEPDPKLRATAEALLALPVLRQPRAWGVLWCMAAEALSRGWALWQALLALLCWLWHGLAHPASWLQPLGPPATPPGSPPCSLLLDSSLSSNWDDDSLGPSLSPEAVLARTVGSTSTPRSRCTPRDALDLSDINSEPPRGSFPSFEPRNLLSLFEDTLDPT

[2] = rat, in vivo, iv, 1 mg/kg, 24 h
[3] = rat, in vivo, po, 5 mg/kg, 24 h
[4] = Plasma protein binding in rat at 1 uM
[5] = molecular target: Wee1-like protein kinase (Homo sapiens, UniProt P30291); experiment: Inhibition of WEE1 (unknown origin)
Chain of Wee1-like protein kinase (P30291 whole entry): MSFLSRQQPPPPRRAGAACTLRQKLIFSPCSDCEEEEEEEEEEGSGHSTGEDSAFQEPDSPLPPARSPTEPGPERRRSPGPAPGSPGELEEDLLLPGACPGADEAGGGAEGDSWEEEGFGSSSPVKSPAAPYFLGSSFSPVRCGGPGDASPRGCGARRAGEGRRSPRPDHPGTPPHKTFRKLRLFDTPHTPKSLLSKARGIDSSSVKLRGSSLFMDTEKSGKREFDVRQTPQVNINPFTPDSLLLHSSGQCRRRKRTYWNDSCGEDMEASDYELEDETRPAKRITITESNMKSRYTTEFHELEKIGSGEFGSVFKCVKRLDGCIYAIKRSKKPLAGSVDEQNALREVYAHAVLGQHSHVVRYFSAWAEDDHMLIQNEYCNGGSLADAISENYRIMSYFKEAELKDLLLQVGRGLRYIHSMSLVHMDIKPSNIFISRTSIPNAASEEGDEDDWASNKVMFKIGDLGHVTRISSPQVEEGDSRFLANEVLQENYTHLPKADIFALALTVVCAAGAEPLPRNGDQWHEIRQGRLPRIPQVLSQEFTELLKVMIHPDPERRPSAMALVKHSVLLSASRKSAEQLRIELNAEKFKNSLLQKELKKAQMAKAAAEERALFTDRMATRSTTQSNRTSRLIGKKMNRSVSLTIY

[6] = Toxicity in SCID/Beige mouse xenografted with OVCAR-3 cells assessed as change in body weight at 300 ppm measured upto 21 days; type: cell-based; conditions: in vivo, 504 h, time < 21 day
Summary of the method: (§1)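 OVCAR3 flank xenografts in female SCID-beige mice (n=8) given drug-formulated chow for 21 days after blank-chow acclimatization. Individual body weight change relative to day 0 = (BWlast−BWday0)/BWday0 ×100. Food consumption was also monitored as two-day mean chow intake.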

[7] = In vivo inhibition of PKMYT1 in SCID/Beige mouse xenografted with human OVCAR-3 cells assessed as inhibition of CDK1 phosphorylation measured upto 10 hrs post oral dose by ELISA method; type: functional
Summary of the method: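 OVCAR3 tumours were collected 2, 6 and 10 h after oral BID dosing (n=4/group/time point). They were homogenised in Tris lysis buffer with protease and phosphatase inhibitors. pCDK1(Thr14) was measured by sandwich ELISA with an anti-CDK1 capture antibody, an anti-CDK1-pT14 detector and an anti-rabbit HRP secondary, read at 450 nm. Signal was expressed relative to vehicle, and the free-plasma EC50 was derived by non-linear dose-response fitting.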

[8] = test system: OVCAR-3; experiment: Antitumor activity against human OVCAR-3 cells xenografted in SCID/Beige mouse assessed as reduction in tumor growth measured upto 20 days by digital caliper method; type: functional, cell-based; conditions: dose 15-300 ppm, time <= 21.0 day, DDE = dose-dependent effect, in the assay text read “upto 21 days” for “upto 20 days”
Summary of the method: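 Female SCID-beige mice (5–7 weeks) were implanted in the right flank with 5×10^6 OVCAR3 cells in 1:1 matrigel:media. At 100–150 mm3 they were randomised (n=8/group) and acclimatised to blank chow for 3–5 days. They then received drug-formulated chow at 15, 50 or 300 ppm for 21 days. Tumours were measured by caliper, with volume = 0.52×L×W2. TGI was calculated from group means at day 0 and the last day versus vehicle.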

[9] = Stability in SCID/Beige mouse plasma assessed as unbound compound at 50 to 300 ppm simulated dose incorporated with chow diet measured on 22 day; type: ADME; conditions: in vivo, po, dose 50-300 ppm
Summary of the method: (§2)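 OVCAR3-bearing SCID-beige mice were fed drug-formulated chow. Whole blood was sampled at 6:30am and 4:30pm on days 2, 5 and 22 and quantified by LC-MS/MS. Blood levels were converted to free plasma levels using blood/plasma ratio 1.2 and CD-1 plasma fu 0.185. […] Time over EC90 was referenced to the tumour pCDK1(Thr14) EC90.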

[10] = Metabolic stability in human hepatocytes assessed as intrinsic clearance measured per 10^6 cells
[11] = Toxicity in SCID/Beige mouse xenografted with OVCAR-3 cells assessed as reduction in food consumption at 15 to 300 ppm incorporated with chow diet measured upto 21 days; type: cell-based; conditions: in vivo, po, 504 h, dose 15-300 ppm, time < 21 day
Summary of the method: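 The drug was dissolved in acetone and mixed into rodent meal at 300 ppm, then diluted with untreated feed to lower levels. Xenografted SCID-beige mice were acclimatised to blank chow, then fed 15, 50 or 300 ppm chow for 21 days. The two-day mean chow consumption was compared with mice on blank chow.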

[12] = Oral bioavailability in Cynomolgous monkey at 1 mg/kg measured upto 24 hrs by reversed phase LCMS analysis; type: ADME, organism-based, Macaca fascicularis; conditions: cynomolgus monkey, in vivo
[13] = molecular target: Cytochrome P450 2D6 (Homo sapiens, UniProt P10635); experiment: Inhibition of CYP2D6 (unknown origin)
Chain of Cytochrome P450 2D6 (P10635 whole entry): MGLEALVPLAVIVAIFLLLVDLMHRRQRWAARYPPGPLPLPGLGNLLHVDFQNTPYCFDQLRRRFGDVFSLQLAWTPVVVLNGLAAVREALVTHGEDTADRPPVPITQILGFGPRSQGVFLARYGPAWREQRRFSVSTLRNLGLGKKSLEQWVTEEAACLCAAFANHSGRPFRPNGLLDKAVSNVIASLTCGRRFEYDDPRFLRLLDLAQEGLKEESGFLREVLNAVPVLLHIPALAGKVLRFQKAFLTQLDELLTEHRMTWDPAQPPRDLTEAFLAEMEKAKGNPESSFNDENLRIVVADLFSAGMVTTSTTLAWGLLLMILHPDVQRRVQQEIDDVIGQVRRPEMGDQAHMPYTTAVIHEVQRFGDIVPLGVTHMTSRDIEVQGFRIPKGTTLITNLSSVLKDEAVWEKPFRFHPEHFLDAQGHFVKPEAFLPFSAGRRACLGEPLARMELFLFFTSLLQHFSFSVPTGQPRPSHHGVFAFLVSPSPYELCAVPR

[14] = Apparent permeability across apical to basolateral side in human Caco-2 cells
[15] = Oral bioavailability in CD-1 mouse at 2.5 to 5 mg/kg measured upto 24 hrs by HPLC-LCMS analysis; type: ADME, organism-based; conditions: in vivo, dose 2.5-5 mg/kg
Summary of the method: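 Female CD1 mice (20–30 g) dosed IV at 1 mg/kg as a solution. Oral dosing at 2.5 or 5 mg/kg as a suspension in 0.5% methyl cellulose. […] Non-compartmental analysis.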

[16] = test system: OVCAR-3; experiment: Antitumor activity against human OVCAR-3 cells xenografted in SCID/Beige mouse assessed as time over EC90 concentration at 15 ppm incorporated with chow diet; type: functional
Summary of the method: as §2

[17] = molecular target: T2, Cytochrome P450 3A4 (Homo sapiens, UniProt P08684); experiment: Induction of CYP3A4 in human hepatocytes at 3 uM relative to rifampicin; type: ADME, cell-based, Hepatocyte
T2 sequence (P08684 whole entry): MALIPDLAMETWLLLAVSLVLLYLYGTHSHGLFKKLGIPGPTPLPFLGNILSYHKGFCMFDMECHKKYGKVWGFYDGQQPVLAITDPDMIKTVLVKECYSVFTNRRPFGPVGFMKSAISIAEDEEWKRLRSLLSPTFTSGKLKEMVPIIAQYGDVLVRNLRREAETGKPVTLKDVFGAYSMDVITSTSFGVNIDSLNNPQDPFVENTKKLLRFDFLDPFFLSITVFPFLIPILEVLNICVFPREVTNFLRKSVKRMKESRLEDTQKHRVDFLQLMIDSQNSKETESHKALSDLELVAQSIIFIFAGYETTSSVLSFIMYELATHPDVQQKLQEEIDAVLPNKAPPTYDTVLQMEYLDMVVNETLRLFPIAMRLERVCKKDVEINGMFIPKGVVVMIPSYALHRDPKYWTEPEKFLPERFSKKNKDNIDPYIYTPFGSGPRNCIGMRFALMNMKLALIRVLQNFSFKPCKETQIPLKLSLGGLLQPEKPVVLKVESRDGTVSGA
Summary of the method: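 Single-donor human hepatocytes exposed at 3 μM. CYP3A4 induction expressed as % of the 10 μM rifampicin positive control.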

[18] = Unbound Cmax in SCID/Beige mouse xenografted with OVCAR-3 cells at 50 ppm incorporated with chow diet; type: ADME; conditions: po
Summary of the method: as §2

[19] = molecular target: Voltage-gated inwardly rectifying potassium channel KCNH2 (Homo sapiens, UniProt Q12809); experiment: Inhibition of human ERG by patch-clamp assay; type: toxicity
Chain of Voltage-gated inwardly rectifying potassium channel KCNH2 (Q12809 whole entry): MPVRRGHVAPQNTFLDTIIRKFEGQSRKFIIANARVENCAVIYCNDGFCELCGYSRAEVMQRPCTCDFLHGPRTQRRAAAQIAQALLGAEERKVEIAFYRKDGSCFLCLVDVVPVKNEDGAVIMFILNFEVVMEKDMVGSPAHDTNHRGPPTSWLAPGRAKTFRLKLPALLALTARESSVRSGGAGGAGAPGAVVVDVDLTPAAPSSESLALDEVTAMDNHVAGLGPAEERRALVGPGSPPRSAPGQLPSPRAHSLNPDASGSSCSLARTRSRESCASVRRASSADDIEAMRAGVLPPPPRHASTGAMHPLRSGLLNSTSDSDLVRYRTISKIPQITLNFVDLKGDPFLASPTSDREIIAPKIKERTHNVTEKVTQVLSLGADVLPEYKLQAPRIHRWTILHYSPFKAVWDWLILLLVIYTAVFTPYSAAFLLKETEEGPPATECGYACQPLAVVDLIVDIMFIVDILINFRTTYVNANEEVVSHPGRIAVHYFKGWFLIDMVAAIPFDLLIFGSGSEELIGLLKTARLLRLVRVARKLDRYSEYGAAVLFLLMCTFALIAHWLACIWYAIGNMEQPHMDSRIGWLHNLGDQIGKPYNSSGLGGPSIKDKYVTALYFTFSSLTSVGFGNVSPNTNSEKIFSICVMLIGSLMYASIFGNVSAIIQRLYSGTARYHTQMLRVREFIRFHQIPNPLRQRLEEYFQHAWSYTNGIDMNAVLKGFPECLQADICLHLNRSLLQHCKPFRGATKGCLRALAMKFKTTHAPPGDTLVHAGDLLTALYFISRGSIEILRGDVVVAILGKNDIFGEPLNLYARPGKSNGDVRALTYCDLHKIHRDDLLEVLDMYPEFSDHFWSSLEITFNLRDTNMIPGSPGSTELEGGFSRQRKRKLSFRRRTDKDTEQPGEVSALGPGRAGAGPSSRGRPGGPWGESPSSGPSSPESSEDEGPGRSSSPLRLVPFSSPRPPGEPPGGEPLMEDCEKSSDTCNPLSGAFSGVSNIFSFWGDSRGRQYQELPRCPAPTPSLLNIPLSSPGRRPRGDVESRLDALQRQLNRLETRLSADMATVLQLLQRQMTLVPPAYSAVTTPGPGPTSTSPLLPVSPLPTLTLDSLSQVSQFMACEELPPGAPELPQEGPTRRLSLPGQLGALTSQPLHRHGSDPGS

[20] = molecular target: Cytochrome P450 2C9 (Homo sapiens, UniProt P11712); experiment: Inhibition of CYP2C9 (unknown origin)
Chain of Cytochrome P450 2C9 (P11712 whole entry): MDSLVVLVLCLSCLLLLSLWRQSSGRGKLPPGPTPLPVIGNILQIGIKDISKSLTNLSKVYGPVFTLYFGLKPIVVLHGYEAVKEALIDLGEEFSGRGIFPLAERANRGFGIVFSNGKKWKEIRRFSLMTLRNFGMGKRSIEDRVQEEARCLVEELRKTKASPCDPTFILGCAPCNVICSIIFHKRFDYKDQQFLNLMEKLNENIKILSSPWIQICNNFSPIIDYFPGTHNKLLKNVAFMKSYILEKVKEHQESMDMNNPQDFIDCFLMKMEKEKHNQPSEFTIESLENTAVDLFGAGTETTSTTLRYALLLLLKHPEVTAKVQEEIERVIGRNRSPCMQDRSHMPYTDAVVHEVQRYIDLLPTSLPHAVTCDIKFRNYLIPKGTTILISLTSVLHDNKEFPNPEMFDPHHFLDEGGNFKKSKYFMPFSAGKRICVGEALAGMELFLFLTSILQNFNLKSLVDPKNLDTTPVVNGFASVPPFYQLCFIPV

[21] = Toxicity in SCID/Beige mouse xenografted with OVCAR-3 cells assessed as tolerated dose at 300 ppm measured upto 21 days; type: cell-based; conditions: in vivo, 504 h, time < 21 day
Summary of the method: as §1

[22] = molecular target: T2, Cytochrome P450 3A4; experiment: Inhibition of CYP3A4 (unknown origin)

SMILES: Cc1ccc(C(F)F)cc1-n1c(N)c(C(N)=O)c2nc3ccccc3nc21
- pIC50 [1]: < 4.70

SMILES: Cc1ccc(Cl)c(C)c1-n1c(N)c(C(N)=O)c2nc3ccccc3nc21
- pIC50 [1]: < 4.70

SMILES: NC(=O)c1c(N)n(-c2cccc3[nH]cnc23)c2nc3ccccc3nc12
- pIC50 [1]: < 4.70

SMILES: Cc1ccc(O)c(C)c1-n1c(N)c(C(N)=O)c2cc(C3CC3)cnc21
- CL free [2]: 170 mL/min/kg
- F [3]: 28%
- PPB [4]: 80.3%

SMILES: Cc1cnc2c(c1)c(C(N)=O)c(N)n2-c1c(C)ccc(O)c1C
- CL free [2]: 76 mL/min/kg
- F [3]: 62%
- PPB [4]: 73.8%

SMILES: Cc1ccc(O)c(C)c1-n1c(N)c(C(N)=O)c2nc3cc(Br)ccc3nc21
- pIC50 [1]: > 8.52

SMILES: Cc1c(O)ccc(Cl)c1-n1c(N)c(C(N)=O)c2nc3ccccc3nc21
- pIC50 [5]: 6.64

SMILES: NC(=O)c1c(N)n(-c2c(Cl)ccc(O)c2Cl)c2nc3ccccc3nc12
- pIC50 [5]: 6.66

SMILES: Cc1ccc(O)c(C)c1-n1c(N)c(C(N)=O)c2cc(Cl)c(C)nc21
- CL free [2]: 731 mL/min/kg
- F [3]: 24%
- PPB [4]: 93.1%

SMILES: NC(=O)c1c(N)n(-c2cccc(O)c2)c2nc3ccccc3nc12
- pIC50 [5]: 4.71

SMILES: Cc1ccc2[nH]ncc2c1-n1c(N)c(C(N)=O)c2nc3ccccc3nc21
- pIC50 [5]: 5.49

SMILES: Cc1cc2c(C(N)=O)c(N)n(-c3c(C)ccc(O)c3C)c2nc1C [LUNRESERTIB]
- Activity [6]: Non-Toxic
- pEC50 ([7]; Homo sapiens, OVCAR-3, 10 h): 9.70
- EC90 ([7]; route po, time <= 10 hrs): 0.011 µM
- Activity [8]: Dde
- Stability [9]: Stable
- CLH [10]: 3.2 µL/min
- Activity [11]: Non-Toxic
- F [12]: 29%
- pIC50 [13]: < 4.52
- Papp [14]: 15.2 10^-6 cm/s
- F [15]: 37%
- Time [16]: 0 h
- Activity [17]: 12.5%
- fCmax [18]: 15.5 nM
- pIC50 [19]: < 4.00
- F ([3]; Sprague-Dawley): 48%
- pIC50 [20]: < 4.52
- Activity [21]: Non-Toxic

SMILES: Cc1ccccc1-n1c(N)c(C(N)=O)c2nc3ccccc3nc21
- pIC50 [1]: < 4.70

SMILES: Cc1ccc(O)c(C)c1-n1c(N)c(C(N)=O)c2nc(N3CCOCC3)cnc21
- CLH [10]: < 3 µL/min
- CL free [2]: 151 mL/min/kg
- pIC50 [13]: < 4.52
- Papp [14]: 5.8 10^-6 cm/s
- F [3]: 18%
- PPB [4]: 62.8%
- pIC50 [20]: < 4.52
- pIC50 [22]: < 4.52
